ChEMBL document CHEMBL3112537, “A novel series of 6-substituted 3-(pyrrolidin-1-ylmethyl)chromen-2-ones as selective monoamine oxidase (MAO) A inhibitors” (Eur J Med Chem, 2014)
Active and inactive are the calls of the source. No cut-off for these calls is given here.

Assays:
[1] = biological target: T1, Amine oxidase [flavin-containing] B (Homo sapiens, UniProt P27338); experiment: Inhibition of human recombinant MAO-B assessed as kynuramine oxidation to 4-hydroxyquinoline after 40 mins by LC-MS/MS analysis
T1 sequence (P27338 whole entry): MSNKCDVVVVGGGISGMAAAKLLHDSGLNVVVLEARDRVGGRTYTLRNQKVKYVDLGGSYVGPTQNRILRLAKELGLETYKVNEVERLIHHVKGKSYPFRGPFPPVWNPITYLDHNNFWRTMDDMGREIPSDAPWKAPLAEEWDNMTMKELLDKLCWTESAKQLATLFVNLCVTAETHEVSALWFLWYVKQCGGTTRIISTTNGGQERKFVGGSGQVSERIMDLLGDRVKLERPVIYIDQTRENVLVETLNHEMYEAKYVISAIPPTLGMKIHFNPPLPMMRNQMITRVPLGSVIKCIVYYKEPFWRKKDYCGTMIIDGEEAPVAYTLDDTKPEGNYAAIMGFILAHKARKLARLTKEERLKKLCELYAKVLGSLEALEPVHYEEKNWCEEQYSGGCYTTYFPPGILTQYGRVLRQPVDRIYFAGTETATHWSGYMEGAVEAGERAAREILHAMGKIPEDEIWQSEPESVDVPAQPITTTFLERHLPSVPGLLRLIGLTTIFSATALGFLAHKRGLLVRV
In short: (§1)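 Human MAO A and MAO B inhibition using kynuramine as a mixed substrate for both isoforms. IC50 is given as the mean ± SE of duplicate determinations.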

[2] = Metabolic stability in rat liver microsomes assessed as compound remaining at 5 uM after 60 mins by LC-MS/MS analysis; type: ADME; conditions: read-out: Stability
In short: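 Incubation with rat liver microsomes, read as % of compound remaining after 60 min.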

Rattus norvegicus [3] = experiment: In vivo inhibition of MAO-A in Sprague-Dawley rat assessed as 5-hydroxyindoleacetic acid in brain striatum at 100 umol/kg, sc after 1 hr by HPLC/EC analysis relative to control; type: functional; parameters: scale not given: the % may be the effect or the level left
In short: (§2)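 Freely moving rats dosed subcutaneously and sacrificed 1 h later. Striatal DOPAC, 3-MT and 5-HIAA were measured post mortem and expressed as % of saline control (n = 4). Significance was by Student's t-test, P < 0.05.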

Rattus norvegicus [4] = experiment: In vivo inhibition of MAO-A in Sprague-Dawley rat assessed as 3,4-dihydroxyphenylacetic acid level in brain striatum at 100 umol/kg, sc after 1 hr by HPLC/EC analysis relative to control; type: functional; parameters: scale not given: the % may be the effect or the level left; in short: as §2
Rattus norvegicus [5] = experiment: In vivo inhibition of MAO-A in Sprague-Dawley rat assessed as 3-methoxytyramine level in brain striatum at 100 umol/kg, sc after 1 hr by HPLC/EC analysis relative to control; type: functional; parameters: scale not given: the % may be the effect or the level left; in short: as §2
[6] = biological target: T2, Amine oxidase [flavin-containing] A (Homo sapiens, UniProt P21397); experiment: Inhibition of human recombinant MAO-A assessed as kynuramine oxidation to 4-hydroxyquinoline after 40 mins by LC-MS/MS analysis; in short: as §1
T2 sequence (P21397 whole entry): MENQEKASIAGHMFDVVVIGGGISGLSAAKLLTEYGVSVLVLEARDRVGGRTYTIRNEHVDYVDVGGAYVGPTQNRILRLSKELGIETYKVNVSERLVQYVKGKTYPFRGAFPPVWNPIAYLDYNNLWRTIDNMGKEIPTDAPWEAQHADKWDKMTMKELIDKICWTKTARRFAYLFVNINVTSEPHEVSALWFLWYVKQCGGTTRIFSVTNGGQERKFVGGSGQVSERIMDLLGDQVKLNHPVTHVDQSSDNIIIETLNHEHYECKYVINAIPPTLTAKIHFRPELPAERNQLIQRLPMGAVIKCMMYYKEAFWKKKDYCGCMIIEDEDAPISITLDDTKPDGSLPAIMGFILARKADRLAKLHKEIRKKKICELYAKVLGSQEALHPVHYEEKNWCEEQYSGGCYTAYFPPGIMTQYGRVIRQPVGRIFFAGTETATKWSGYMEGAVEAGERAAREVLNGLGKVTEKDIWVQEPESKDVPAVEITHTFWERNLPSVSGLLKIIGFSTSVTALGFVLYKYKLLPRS

[7] = Aqueous solubility of the compound in saline solution; type: physicochemical
Rattus norvegicus [8] = experiment: In vivo inhibition of MAO-A in Sprague-Dawley rat assessed as 3,4-dihydroxyphenylacetic acid level in brain striatum at 53 umol/kg, sc after 1 hr by HPLC/EC analysis relative to control; type: functional; parameters: scale not given: the % may be the effect or the level left
In short: (§3)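 Freely moving rats were given a subcutaneous dose and sacrificed 1 h later. Striatal DOPAC, 3-MT and 5-HIAA were measured post mortem and expressed as % of saline control (n = 4). Significance was tested by Student's t-test (P < 0.05).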

Rattus norvegicus [9] = experiment: In vivo inhibition of MAO-A in Sprague-Dawley rat assessed as 3-methoxytyramine level in brain striatum at 53 umol/kg, sc after 1 hr by HPLC/EC analysis relative to control; type: functional; parameters: scale not given: the % may be the effect or the level left; in short: as §3
Rattus norvegicus [10] = experiment: In vivo inhibition of MAO-A in Sprague-Dawley rat assessed as 5-hydroxyindoleacetic acid in brain striatum at 53 umol/kg, sc after 1 hr by HPLC/EC analysis relative to control; type: functional; parameters: scale not given: the % may be the effect or the level left; in short: as §3
Homo sapiens = species: Homo sapiens; experiment: Selectivity index, ratio of IC50 for human recombinant MAO-B to IC50 for human recombinant MAO-A
In short: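 Selectivity index for MAO A = IC50(MAO B)/IC50(MAO A), with both human isoforms assayed against kynuramine substrate.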

[11] = biological target: Sodium-dependent serotonin transporter (Homo sapiens) (UniProt P31645); experiment: Displacement of [3H]-imipramine from human serotonin transporter at 10 uM relative to control
In short: (§4)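 Competition binding run by a contract lab, read as % inhibition of control specific binding at a single test concentration. Radioligand per target: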

[12] = biological target: Sodium-dependent noradrenaline transporter (Homo sapiens) (UniProt P23975); experiment: Displacement of [3H]-nisoxetin from human norepinephrine transporter at 1 uM relative to control; in short: as §4
[13] = biological target: Adrenergic receptor alpha-2 (Rattus norvegicus) (UniProt P22086+P19328+P22909); experiment: Displacement of [3H]-RX-821002 from rat alpha-2 adrenergic receptor at 1 uM relative to control; in short: as §4
Rattus norvegicus [14] = experiment: In vivo inhibition of MAO-A in Sprague-Dawley rat assessed as decrease in 3,4-dihydroxyphenylacetic acid level in brain striatum at 43 umol/kg, sc up to 2 hrs by microdialysis method; type: functional, organism-based
In short: (§5)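 Single subcutaneous dose to freely moving rats. Striatal DOPAC and 3-MT were sampled by microdialysis and measured by HPLC/EC over 2 h after dosing at time 0. Levels are expressed as % of saline control (n = 1–2).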

Rattus norvegicus [15] = experiment: In vivo inhibition of MAO-A in Sprague-Dawley rat assessed as increase in 3-methoxytyramine level in brain striatum at 43 umol/kg, sc up to 2 hrs by microdialysis method; type: functional, organism-based; in short: as §5
[16] = biological target: Sodium-dependent dopamine transporter (Homo sapiens) (UniProt Q01959); experiment: Displacement of [3H]BTCP from human dopamine transporter at 1 uM relative to control; in short: as §4
[17] = biological target: T3, 5-hydroxytryptamine receptor 1A (Homo sapiens) (UniProt P08908); experiment: Displacement of [3H]8-OH-DPAT from human 5-HT1A receptor at 1 uM relative to control; in short: as §4
T3 sequence (whole entry): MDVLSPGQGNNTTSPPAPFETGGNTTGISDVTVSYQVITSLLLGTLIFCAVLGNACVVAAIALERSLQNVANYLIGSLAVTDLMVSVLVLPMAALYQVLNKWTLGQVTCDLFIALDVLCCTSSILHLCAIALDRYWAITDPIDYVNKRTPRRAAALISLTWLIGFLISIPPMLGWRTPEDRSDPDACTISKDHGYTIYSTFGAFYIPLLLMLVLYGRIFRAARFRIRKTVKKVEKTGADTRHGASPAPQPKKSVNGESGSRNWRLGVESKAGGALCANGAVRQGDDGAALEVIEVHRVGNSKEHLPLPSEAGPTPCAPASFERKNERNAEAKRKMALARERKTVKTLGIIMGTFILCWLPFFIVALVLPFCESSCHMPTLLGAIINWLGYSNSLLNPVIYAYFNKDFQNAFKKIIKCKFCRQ

[18] = biological target: Histamine H1 receptor (Homo sapiens) (UniProt P35367); experiment: Displacement of histamine from human histamine H1 receptor at 1 uM relative to control; in short: as §4
[19] = biological target: 5-hydroxytryptamine receptor 2A (Homo sapiens) (UniProt P28223); experiment: Displacement of [3H]-ketanserin from human 5-HT2A receptor at 1 uM relative to control; in short: as §4
[20] = biological target: Adrenergic receptor alpha-1 (Rattus norvegicus) (UniProt P15823+P23944+P43140); experiment: Displacement of [3H]-prazosin from rat alpha-1 adrenergic receptor at 10 uM relative to control; in short: as §4
Rattus norvegicus [21] = experiment: In vivo inhibition of MAO-A in Sprague-Dawley rat assessed as 5-hydroxyindoleacetic acid in brain striatum at 37 umol/kg, sc after 1 hr by HPLC/EC analysis relative to control; type: functional; parameters: scale not given: the % may be the effect or the level left; in short: as §2
Rattus norvegicus [22] = experiment: In vivo inhibition of MAO-A in Sprague-Dawley rat assessed as 3,4-dihydroxyphenylacetic acid level in brain striatum at 37 umol/kg, sc after 1 hr by HPLC/EC analysis relative to control; type: functional; parameters: scale not given: the % may be the effect or the level left; in short: as §2
Rattus norvegicus [23] = experiment: In vivo inhibition of MAO-A in Sprague-Dawley rat assessed as 3-methoxytyramine level in brain striatum at 37 umol/kg, sc after 1 hr by HPLC/EC analysis relative to control; type: functional; parameters: scale not given: the % may be the effect or the level left; in short: as §2
D(2) dopamine receptor = D(2) dopamine receptor (Homo sapiens, UniProt P14416); experiment: Antagonist activity at dopamine D2 receptor (unknown origin) expressed in HEK cells co-expressing Gqi5 assessed as inhibition of dopamine-induced effect by FLIPR assay; type: cell-based, HEK293
D(2) dopamine receptor, sequence (P14416 whole entry): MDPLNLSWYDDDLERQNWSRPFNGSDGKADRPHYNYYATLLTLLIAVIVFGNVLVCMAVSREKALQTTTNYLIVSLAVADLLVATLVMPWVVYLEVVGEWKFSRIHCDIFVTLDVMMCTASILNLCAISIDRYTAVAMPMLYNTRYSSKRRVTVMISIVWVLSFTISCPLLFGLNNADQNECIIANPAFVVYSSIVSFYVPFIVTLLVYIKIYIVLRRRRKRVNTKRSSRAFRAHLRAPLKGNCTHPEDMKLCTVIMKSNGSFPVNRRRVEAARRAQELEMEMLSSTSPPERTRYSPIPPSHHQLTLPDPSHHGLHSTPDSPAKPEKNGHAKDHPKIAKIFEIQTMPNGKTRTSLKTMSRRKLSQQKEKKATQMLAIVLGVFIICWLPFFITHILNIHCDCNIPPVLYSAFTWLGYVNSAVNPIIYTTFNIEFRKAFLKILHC

Sodium-dependent noradrenaline transporter (Homo sapiens), sequence (P23975 whole entry): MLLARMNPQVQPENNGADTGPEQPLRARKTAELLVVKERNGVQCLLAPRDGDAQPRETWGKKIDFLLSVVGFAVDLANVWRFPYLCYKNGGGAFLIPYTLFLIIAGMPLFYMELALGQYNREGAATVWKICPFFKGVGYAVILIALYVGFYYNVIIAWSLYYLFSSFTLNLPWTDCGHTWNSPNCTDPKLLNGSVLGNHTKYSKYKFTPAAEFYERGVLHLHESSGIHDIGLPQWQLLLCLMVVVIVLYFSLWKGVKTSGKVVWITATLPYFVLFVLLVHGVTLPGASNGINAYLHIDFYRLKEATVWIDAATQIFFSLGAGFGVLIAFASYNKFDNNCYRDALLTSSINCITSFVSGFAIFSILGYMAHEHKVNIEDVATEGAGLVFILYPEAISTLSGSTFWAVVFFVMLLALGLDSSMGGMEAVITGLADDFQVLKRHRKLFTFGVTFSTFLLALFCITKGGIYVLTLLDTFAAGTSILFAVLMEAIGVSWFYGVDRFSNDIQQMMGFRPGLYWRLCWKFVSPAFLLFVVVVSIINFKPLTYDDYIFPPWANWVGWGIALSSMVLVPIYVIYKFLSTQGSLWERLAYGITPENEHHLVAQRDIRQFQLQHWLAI
Sodium-dependent serotonin transporter (Homo sapiens), sequence (P31645 whole entry, looked up): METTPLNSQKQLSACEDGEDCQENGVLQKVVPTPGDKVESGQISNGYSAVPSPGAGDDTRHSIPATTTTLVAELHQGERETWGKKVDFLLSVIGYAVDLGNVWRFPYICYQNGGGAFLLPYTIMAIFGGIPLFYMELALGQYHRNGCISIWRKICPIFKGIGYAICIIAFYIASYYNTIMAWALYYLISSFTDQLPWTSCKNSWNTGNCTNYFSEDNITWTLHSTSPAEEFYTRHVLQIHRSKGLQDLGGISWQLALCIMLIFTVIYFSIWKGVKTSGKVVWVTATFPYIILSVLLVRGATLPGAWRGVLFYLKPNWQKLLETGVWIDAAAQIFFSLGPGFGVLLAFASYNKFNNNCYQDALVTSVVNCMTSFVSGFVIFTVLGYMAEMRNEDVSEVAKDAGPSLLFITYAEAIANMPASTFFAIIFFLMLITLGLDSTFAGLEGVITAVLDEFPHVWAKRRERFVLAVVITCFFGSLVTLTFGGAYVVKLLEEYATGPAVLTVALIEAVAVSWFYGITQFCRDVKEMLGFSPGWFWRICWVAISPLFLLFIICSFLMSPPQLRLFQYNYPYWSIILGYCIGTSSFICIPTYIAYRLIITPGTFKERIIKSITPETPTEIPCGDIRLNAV
Histamine H1 receptor (Homo sapiens), sequence (P35367 whole entry): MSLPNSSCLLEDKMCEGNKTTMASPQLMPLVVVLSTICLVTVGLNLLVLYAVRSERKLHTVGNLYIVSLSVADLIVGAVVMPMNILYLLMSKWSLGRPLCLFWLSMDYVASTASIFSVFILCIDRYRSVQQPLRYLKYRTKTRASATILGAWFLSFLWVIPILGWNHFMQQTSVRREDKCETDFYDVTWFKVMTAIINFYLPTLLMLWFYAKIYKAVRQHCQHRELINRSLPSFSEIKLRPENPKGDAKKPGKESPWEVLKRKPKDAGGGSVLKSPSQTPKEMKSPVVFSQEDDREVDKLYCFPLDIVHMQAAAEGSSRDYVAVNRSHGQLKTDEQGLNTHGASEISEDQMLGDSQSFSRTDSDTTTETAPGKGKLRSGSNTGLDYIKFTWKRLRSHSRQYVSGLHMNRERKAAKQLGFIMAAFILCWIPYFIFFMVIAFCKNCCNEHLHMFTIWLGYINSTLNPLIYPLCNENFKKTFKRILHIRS
5-hydroxytryptamine receptor 2A (Homo sapiens), sequence (P28223 whole entry): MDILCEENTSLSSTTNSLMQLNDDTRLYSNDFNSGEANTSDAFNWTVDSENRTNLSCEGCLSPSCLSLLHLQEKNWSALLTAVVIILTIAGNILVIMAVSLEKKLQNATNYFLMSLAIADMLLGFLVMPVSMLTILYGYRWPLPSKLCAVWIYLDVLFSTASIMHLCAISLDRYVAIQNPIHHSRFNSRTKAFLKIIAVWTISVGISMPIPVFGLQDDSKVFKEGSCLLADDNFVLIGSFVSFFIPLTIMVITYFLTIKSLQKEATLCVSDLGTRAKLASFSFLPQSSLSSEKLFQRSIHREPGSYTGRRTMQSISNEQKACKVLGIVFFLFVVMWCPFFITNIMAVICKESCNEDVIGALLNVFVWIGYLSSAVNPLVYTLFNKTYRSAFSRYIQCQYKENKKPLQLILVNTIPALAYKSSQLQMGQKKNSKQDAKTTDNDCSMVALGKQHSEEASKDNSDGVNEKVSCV
Sodium-dependent dopamine transporter (Homo sapiens), sequence (Q01959 whole entry): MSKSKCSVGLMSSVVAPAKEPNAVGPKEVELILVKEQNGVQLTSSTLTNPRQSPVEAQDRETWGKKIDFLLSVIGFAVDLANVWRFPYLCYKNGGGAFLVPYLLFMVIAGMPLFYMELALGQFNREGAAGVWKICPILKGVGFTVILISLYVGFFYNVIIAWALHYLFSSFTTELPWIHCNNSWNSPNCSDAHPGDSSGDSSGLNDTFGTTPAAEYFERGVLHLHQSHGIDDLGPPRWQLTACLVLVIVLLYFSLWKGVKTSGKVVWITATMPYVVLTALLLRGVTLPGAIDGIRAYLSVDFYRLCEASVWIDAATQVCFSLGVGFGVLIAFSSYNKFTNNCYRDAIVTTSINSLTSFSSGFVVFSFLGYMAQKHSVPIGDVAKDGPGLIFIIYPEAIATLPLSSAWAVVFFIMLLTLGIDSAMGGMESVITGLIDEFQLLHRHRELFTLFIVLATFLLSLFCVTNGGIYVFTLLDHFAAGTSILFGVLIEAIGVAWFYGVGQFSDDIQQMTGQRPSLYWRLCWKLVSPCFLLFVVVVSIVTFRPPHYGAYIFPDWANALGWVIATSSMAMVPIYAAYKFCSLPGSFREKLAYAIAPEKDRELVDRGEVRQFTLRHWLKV

**Q.** Which IC50 [1] does the source give for `O=c1oc2ccccc2cc1CN1CCCC1` [listing 1 of 2 here] here?
**A.** > 100 µM

**Q.** And the remaining at 1 h, 5 µM [2]?
**A.** < 5%

**Q.** What about the Activity (Rattus norvegicus [3]) of the same compound?
**A.** 106%

**Q.** And the Activity (Rattus norvegicus [4])?
**A.** 58%

**Q.** And the Activity (Rattus norvegicus [5])?
**A.** 164%

**Q.** What about the IC50 [6] of the same compound?
**A.** 6.32 µM

**Q.** For `Cl.O=c1oc2ccc([N+](=O)[O-])cc2cc1CN1CCCC1`, which solubility [7] is on record?
**A.** > 5000 µg/mL

**Q.** For `C#CCN(C)[C@H](C)Cc1ccccc1` [SELEGILINE], which Activity (Rattus norvegicus [8]) is on record?
**A.** 36%

**Q.** What about the Activity (Rattus norvegicus [9]) of the same compound?
**A.** 146%

**Q.** What about the Activity (Rattus norvegicus [10]) of the same compound?
**A.** 96%

**Q.** With `COc1ccc2oc(=O)c(CN3CCCC3)cc2c1.Cl` as the compound, how does the solubility [7] read?
**A.** > 5000 µg/mL

**Q.** For `Nc1ccc2oc(=O)c(CN3CCCC3)cc2c1`, which Ratio IC50 (Homo sapiens) is on record?
**A.** > 26.5

**Q.** What about the inhibition [11] of the same compound?
**A.** 1%

**Q.** And the inhibition [12]?
**A.** -2%

**Q.** And the inhibition [13]?
**A.** 2%

**Q.** What about the inhibition (Rattus norvegicus [14]) of the same compound?
**A.** Active

**Q.** What about the inhibition (Rattus norvegicus [15]) of the same compound?
**A.** Active

**Q.** And the inhibition [16]?
**A.** 0%

**Q.** What about the inhibition [17] of the same compound?
**A.** 0%

**Q.** What about the inhibition [18] of the same compound?
**A.** 13%

**Q.** What about the inhibition [19] of the same compound?
**A.** -4%

**Q.** And the inhibition [20]?
**A.** 4%

**Q.** For `Cl.Nc1ccc2oc(=O)c(CN3CCCC3)cc2c1`, which solubility [7] is on record?
**A.** > 5000 µg/mL

**Q.** Which IC50 [1] does the source give for `O=c1oc2ccc(OCc3ccccc3)cc2cc1CN1CCCC1` here?
**A.** > 100 µM

**Q.** And the IC50 [6]?
**A.** > 100 µM

**Q.** With `O=c1oc2ccccc2cc1CN1CCCC1` [listing 2 of 2 here] as the compound, how does the Ratio IC50 (Homo sapiens) read?
**A.** > 15.8

**Q.** With `O=C(NCCN1CCOCC1)c1ccc(Cl)cc1` [MOCLOBEMIDE] as the compound, how does the Activity (Rattus norvegicus [21]) read?
**A.** 80%

**Q.** And the Activity (Rattus norvegicus [22])?
**A.** 18%

**Q.** And the Activity (Rattus norvegicus [23])?
**A.** 398%

**Q.** With `Cl.O=c1oc2ccc(C(F)(F)F)cc2cc1CN1CCCC1` as the compound, how does the solubility [7] read?
**A.** > 5000 µg/mL

**Q.** Which solubility [7] does the source give for `Cl.O=c1oc2ccccc2cc1CN1CCCC1` here?
**A.** > 5000 µg/mL

**Q.** Which IC50 [1] does the source give for `O=c1oc2ccc([N+](=O)[O-])cc2cc1CN1CCCC1` here?
**A.** > 100 µM

**Q.** What about the IC50 (D(2) dopamine receptor) of the same compound?
**A.** > 30 µM

**Q.** And the Activity (Rattus norvegicus [3])?
**A.** 118%

**Q.** What about the Activity (Rattus norvegicus [4]) of the same compound?
**A.** 105%

**Q.** What about the Activity (Rattus norvegicus [5]) of the same compound?
**A.** 75%

**Q.** And the IC50 [6]?
**A.** > 100 µM

**Q.** Which Ratio IC50 (Homo sapiens) does the source give for `O=c1oc2ccc(O)cc2cc1CN1CCCC1` here?
**A.** > 68
